Assay results as given in ChEMBL document CHEMBL1833861 (J Med Chem, 2011).
The source made the active and inactive calls. No cut-off for these calls is given here.

Experiments:
Mus musculus [1] = assay: Antidepressant activity in BALB/cJ mouse assessed as decrease in immobility time at 1 mg/kg, ip after 30 mins by forced swim test; format: functional, organism-based; parameters: dose 1 mg/kg
In short: (§1)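 Male BALB/cJ mice, 8–10 weeks old; compound in injectable water given ip at 10 mL/kg. Sertraline (10 or 20 mg/kg) served as positive control. 30 min post-dose, each mouse placed in a glass cylinder with 12 cm of 23 ± 1 °C water; immobility (floating) timed over a 6 min trial. n = 10/group; ANOVA with post hoc test.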

Mus musculus [2] = assay: Antidepressant activity in BALB/cJ mouse assessed as decrease in immobility time at 3 mg/kg, ip after 30 mins by forced swim test; format: functional, organism-based; parameters: dose 3 mg/kg; in short: as §1
Mus musculus [3] = assay: Ex vivo receptor occupancy at beta2 nAChR in BALB/cJ mouse brain at 3 mg/kg, ip after 30 mins; format: functional; conditions: route intraperitoneal
In short: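 Male BALB/cJ mice, 8–10 weeks old, dosed IP at 3 mg/kg (water vehicle, 10 mL/kg); vehicle controls received water. Brains collected 30 min after dosing, matching the forced-swim timing. β2* nAChR occupancy measured ex vivo in thalamus.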

Mus musculus [4] = assay: Antidepressant activity in BALB/cJ mouse assessed as decrease in immobility time at 10 mg/kg, po after 30 mins by forced swim test; format: functional, organism-based; parameters: dose 10 mg/kg
In short: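 Male BALB/cJ mice, 8–10 weeks old, dosed by oral gavage with compound in injectable water (10 mL/kg). Sertraline served as positive control. Forced swim begins 30 min after dosing, in a cylinder with 12 cm of 23 ± 1 °C water; total immobility recorded over 6 min. ANOVA followed by Newman-Keuls post hoc test.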

Cl.OCCc1cc(-c2cncc(OC[C@@H]3CCN3)c2)on1 was tested. Which Activity (Mus musculus [1]) did it give?
Its Activity is “Active”.

What about the Activity (Mus musculus [2]) of the same compound?
The Activity was “Active”.

What about the Activity (Mus musculus [3]) of the same compound?
The Activity was 60%.

And the Activity (Mus musculus [4])?
Its Activity is “Active”.
